{"source": "ChEMBL document CHEMBL3124907", "key": {"[1]": {"target": "T1, 5-hydroxytryptamine receptor 2C (Homo sapiens) (UniProt P28335)", "T1 sequence (whole entry)": "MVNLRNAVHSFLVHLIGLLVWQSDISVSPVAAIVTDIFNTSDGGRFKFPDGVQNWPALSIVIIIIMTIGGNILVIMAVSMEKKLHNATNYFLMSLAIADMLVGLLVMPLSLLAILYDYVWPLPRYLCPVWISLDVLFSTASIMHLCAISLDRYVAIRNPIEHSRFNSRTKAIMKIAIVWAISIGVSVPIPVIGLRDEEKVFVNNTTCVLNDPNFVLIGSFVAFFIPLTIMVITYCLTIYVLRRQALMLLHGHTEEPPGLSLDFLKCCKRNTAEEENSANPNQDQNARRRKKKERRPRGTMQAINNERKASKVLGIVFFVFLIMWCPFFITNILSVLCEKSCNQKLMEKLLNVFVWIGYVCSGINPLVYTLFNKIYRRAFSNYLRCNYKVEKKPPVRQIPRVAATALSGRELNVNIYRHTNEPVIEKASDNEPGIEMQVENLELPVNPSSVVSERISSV", "test": "Inhibition of 5-HT2C receptor (unknown origin) at 10 uM by radioligand binding assay relative to control"}, "[2]": {"target": "5-hydroxytryptamine receptor 2B (Homo sapiens) (UniProt P41595)", "sequence (P41595 whole entry)": "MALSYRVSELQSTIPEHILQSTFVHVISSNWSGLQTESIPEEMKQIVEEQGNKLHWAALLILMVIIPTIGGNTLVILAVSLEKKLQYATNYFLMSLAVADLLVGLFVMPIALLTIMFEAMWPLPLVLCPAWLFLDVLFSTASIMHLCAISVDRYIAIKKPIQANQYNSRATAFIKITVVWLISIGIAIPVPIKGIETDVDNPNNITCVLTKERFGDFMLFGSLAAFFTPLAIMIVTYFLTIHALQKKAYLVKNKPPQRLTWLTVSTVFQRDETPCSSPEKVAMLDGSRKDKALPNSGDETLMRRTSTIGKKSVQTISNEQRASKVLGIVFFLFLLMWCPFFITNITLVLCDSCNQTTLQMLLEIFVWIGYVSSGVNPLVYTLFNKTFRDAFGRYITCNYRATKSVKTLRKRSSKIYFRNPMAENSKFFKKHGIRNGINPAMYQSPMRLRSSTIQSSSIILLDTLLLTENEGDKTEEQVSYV", "test": "Inhibition of 5-HT2B receptor (unknown origin) at 10 uM by radioligand binding assay relative to control"}, "[3]": {"target": "5-hydroxytryptamine receptor 2A (Homo sapiens) (UniProt P28223)", "sequence (P28223 whole entry)": "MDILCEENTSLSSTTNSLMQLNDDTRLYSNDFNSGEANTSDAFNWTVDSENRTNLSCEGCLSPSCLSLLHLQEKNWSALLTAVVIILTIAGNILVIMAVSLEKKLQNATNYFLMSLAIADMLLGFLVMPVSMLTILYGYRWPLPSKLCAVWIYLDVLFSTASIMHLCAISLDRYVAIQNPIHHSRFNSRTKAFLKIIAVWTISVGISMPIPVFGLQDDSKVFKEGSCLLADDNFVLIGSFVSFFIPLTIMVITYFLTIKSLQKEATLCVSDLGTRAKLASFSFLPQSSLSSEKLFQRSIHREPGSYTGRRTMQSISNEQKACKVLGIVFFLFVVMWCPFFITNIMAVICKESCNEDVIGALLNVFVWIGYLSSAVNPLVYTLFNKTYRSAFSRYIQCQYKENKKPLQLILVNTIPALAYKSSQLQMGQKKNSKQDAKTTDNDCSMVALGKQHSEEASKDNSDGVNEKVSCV", "test": "Inhibition of 5-HT2A receptor (unknown origin) at 10 uM by radioligand binding assay relative to control"}, "[4]": {"target": "5-hydroxytryptamine receptor 2B (Homo sapiens) (UniProt P41595)", "test": "Agonist activity at 5-HT2B receptor (unknown origin) expressed in Flp-In HEK cells assessed as stimulation of calcium mobilization at 10 uM relative to 5-HT", "type": "functional, cell-based", "settings": "HEK293", "method_in_brief": "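Agonist-mode calcium mobilization in Flp-In HEK cells expressing 5-HT2B, with test compound at 10 µM. Response expressed as percent of the maximal 5-HT response.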"}, "[5]": {"target": "Translocator protein (Homo sapiens) (UniProt P30536)", "sequence (P30536 whole entry)": "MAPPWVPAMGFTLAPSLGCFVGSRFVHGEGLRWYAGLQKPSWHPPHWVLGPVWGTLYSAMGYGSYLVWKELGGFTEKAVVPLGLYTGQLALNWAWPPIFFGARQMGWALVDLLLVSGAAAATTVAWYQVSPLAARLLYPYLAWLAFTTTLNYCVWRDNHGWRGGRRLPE", "test": "Inhibition of PBR (unknown origin) at 10 uM by radioligand binding assay relative to control"}, "[6]": {"target": "Muscarinic acetylcholine receptor M5 (Homo sapiens) (UniProt P08912)", "test": "Inhibition of muscarinic M5 receptor (unknown origin) at 10 uM by radioligand binding assay relative to control"}, "[7]": {"target": "Glutamate [NMDA] receptor (Homo sapiens) (UniProt Q05586+Q12879+Q13224+O15399+O60391+Q14957+Q8TCU5)", "test": "Inhibition of NMDA receptor (unknown origin) at 10 uM by radioligand binding assay relative to control"}, "[8]": {"target": "Muscarinic acetylcholine receptor M2 (Homo sapiens) (UniProt P08172)", "sequence (P08172 whole entry)": "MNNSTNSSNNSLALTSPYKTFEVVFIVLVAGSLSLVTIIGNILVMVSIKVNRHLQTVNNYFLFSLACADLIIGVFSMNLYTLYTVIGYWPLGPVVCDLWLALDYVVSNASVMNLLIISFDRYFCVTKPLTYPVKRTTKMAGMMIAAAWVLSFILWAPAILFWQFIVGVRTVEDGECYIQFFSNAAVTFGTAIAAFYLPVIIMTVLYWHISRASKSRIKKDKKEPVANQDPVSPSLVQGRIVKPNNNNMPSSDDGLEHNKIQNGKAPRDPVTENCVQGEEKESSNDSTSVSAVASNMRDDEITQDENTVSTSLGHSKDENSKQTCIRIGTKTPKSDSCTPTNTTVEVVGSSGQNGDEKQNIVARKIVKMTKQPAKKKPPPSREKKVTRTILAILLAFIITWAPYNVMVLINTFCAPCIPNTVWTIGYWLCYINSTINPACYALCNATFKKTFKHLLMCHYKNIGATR", "test": "Inhibition of muscarinic M2 receptor (unknown origin) at 10 uM by radioligand binding assay relative to control"}, "[9]": {"target": "Sodium-dependent noradrenaline transporter (Homo sapiens) (UniProt P23975)", "test": "Inhibition of NET (unknown origin) at 10 uM by radioligand binding assay relative to control"}, "[10]": {"species_on_record": "Rattus norvegicus", "test": "Inhibition of benzodiazepine receptor in rat brain at 10 uM by radioligand binding assay relative to control", "type": "tissue-based"}, "[11]": {"target": "Beta-2 adrenergic receptor (Homo sapiens) (UniProt P07550)", "sequence (P07550 whole entry, looked up)": "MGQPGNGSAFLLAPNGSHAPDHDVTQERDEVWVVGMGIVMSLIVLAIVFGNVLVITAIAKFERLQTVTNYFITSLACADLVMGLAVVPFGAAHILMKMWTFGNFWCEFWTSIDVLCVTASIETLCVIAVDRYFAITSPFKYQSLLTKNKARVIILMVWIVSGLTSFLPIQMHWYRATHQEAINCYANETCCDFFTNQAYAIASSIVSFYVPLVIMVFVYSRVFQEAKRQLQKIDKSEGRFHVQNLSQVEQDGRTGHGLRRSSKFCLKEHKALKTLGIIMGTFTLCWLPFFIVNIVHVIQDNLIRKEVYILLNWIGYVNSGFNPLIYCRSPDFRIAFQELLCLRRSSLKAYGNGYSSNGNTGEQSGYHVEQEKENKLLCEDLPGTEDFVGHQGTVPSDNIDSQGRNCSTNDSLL", "test": "Inhibition of beta-2 adrenergic receptor (unknown origin) at 10 uM by radioligand binding assay relative to control"}, "[12]": {"target": "Alpha-2C adrenergic receptor (Homo sapiens) (UniProt P18825)", "test": "Inhibition of alpha2C adrenergic receptor (unknown origin) at 10 uM by radioligand binding assay relative to control"}, "[13]": {"target": "Alpha-2A adrenergic receptor (Homo sapiens) (UniProt P08913)", "sequence (P08913 whole entry)": "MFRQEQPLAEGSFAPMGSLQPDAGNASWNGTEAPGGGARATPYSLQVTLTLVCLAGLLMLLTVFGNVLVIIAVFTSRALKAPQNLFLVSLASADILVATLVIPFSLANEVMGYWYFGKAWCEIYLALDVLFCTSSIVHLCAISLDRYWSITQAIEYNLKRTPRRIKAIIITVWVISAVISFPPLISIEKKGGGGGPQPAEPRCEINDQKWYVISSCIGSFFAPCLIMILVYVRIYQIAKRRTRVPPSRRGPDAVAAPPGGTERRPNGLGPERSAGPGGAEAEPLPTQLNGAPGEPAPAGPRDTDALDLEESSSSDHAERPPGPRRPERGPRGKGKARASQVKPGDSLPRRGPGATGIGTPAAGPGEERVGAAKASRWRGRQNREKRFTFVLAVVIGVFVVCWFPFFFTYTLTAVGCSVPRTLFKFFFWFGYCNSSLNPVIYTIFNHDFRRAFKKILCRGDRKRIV", "test": "Inhibition of alpha2A adrenergic receptor (unknown origin) at 10 uM by radioligand binding assay relative to control"}, "[14]": {"target": "Alpha-1D adrenergic receptor (Homo sapiens) (UniProt P25100)", "test": "Inhibition of alpha1D adrenergic receptor (unknown origin) at 10 uM by radioligand binding assay relative to control"}, "[15]": {"target": "Alpha-1B adrenergic receptor (Homo sapiens) (UniProt P35368)", "test": "Inhibition of alpha1B adrenergic receptor (unknown origin) at 10 uM by radioligand binding assay relative to control"}, "[16]": {"target": "Alpha-1A adrenergic receptor (Homo sapiens) (UniProt P35348)", "test": "Inhibition of alpha1A adrenergic receptor (unknown origin) at 10 uM by radioligand binding assay relative to control"}, "[17]": {"species_on_record": "Homo sapiens", "test": "Inhibition of sigma-2 receptor (unknown origin) at 10 uM by radioligand binding assay relative to control"}, "[18]": {"target": "Histamine H3 receptor (Homo sapiens) (UniProt Q9Y5N1)", "sequence (Q9Y5N1 whole entry)": "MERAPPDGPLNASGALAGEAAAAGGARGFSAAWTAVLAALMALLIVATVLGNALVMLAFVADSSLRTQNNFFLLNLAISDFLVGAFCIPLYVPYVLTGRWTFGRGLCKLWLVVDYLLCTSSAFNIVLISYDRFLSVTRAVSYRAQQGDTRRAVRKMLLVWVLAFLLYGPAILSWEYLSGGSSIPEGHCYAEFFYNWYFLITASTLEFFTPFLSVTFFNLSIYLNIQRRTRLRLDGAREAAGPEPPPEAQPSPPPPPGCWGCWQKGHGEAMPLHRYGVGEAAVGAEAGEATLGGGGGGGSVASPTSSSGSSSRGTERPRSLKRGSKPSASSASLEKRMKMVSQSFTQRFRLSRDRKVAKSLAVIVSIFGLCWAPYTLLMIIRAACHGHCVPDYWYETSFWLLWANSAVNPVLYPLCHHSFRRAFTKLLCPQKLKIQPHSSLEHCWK", "test": "Inhibition of histamine H3 receptor (unknown origin) at 10 uM by radioligand binding assay relative to control"}, "[19]": {"target": "Histamine H1 receptor (Homo sapiens) (UniProt P35367)", "sequence (P35367 whole entry)": "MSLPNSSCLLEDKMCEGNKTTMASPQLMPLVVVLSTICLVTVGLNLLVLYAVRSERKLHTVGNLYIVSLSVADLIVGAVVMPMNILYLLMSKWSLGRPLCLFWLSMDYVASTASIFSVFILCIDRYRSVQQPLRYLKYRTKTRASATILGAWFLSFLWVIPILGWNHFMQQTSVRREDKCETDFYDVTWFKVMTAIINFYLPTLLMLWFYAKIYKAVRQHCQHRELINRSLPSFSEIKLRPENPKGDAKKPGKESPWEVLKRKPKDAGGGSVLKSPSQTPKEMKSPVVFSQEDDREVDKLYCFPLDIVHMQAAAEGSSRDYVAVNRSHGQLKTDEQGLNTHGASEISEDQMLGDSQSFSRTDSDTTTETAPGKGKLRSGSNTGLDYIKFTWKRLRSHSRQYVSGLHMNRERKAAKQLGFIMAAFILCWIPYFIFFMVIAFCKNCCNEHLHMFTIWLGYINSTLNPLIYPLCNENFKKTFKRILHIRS", "test": "Inhibition of histamine H1 receptor (unknown origin) at 10 uM by radioligand binding assay relative to control"}, "[20]": {"target": "D(1B) dopamine receptor (Homo sapiens) (UniProt P21918)", "test": "Inhibition of dopamine D5 receptor (unknown origin) at 10 uM by radioligand binding assay relative to control"}, "[21]": {"target": "D(1A) dopamine receptor (Homo sapiens) (UniProt P21728)", "test": "Inhibition of dopamine D1 receptor (unknown origin) at 10 uM by radioligand binding assay relative to control"}, "[22]": {"target": "Sodium-dependent serotonin transporter (Homo sapiens) (UniProt P31645)", "sequence (P31645 whole entry, looked up)": "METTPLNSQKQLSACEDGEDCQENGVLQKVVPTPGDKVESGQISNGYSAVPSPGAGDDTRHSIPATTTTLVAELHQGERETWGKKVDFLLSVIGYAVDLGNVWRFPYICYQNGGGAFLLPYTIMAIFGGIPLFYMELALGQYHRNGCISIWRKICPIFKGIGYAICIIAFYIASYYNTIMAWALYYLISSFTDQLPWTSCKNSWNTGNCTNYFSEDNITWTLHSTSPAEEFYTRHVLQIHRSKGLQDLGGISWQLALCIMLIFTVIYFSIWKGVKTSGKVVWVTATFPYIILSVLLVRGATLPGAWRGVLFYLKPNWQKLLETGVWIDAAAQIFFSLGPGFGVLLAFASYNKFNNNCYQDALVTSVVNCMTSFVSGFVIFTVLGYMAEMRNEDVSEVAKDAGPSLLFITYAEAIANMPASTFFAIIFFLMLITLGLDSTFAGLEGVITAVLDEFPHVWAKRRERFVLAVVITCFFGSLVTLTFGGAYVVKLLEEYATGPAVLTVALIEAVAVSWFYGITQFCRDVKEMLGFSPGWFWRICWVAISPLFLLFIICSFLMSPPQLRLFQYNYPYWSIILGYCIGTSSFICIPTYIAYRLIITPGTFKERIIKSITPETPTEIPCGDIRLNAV", "test": "Inhibition of SERT (unknown origin) at 10 uM by radioligand binding assay relative to control"}, "[23]": {"target": "5-hydroxytryptamine receptor 7 (Homo sapiens) (UniProt P34969)", "sequence (P34969 whole entry)": "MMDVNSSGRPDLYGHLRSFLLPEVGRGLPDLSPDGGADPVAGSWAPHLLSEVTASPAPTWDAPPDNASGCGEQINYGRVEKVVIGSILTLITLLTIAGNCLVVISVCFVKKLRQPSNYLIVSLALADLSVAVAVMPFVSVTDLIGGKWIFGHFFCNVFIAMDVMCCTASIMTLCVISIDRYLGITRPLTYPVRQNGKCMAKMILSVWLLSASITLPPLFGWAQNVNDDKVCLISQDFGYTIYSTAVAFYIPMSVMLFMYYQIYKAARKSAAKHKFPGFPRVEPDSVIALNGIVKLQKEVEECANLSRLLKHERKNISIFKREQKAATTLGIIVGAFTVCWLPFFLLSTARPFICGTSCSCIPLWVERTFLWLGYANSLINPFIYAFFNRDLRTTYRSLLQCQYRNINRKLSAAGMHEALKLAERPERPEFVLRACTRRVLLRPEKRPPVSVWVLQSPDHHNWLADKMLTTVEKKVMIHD", "test": "Inhibition of 5-HT7 receptor (unknown origin) at 10 uM by radioligand binding assay relative to control"}, "[24]": {"target": "5-hydroxytryptamine receptor 6 (Homo sapiens) (UniProt P50406)", "sequence (P50406 whole entry)": "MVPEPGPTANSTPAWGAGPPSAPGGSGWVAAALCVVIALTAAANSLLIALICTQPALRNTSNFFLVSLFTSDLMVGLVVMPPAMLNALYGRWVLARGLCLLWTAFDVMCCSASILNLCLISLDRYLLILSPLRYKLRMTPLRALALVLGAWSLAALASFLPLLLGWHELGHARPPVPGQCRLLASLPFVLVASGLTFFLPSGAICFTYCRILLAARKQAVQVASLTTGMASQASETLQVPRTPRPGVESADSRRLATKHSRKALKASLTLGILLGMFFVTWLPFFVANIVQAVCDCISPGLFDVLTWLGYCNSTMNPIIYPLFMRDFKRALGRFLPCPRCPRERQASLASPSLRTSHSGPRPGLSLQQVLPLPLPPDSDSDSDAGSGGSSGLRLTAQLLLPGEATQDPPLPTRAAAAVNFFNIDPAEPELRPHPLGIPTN", "test": "Inhibition of 5-HT6 receptor (unknown origin) at 10 uM by radioligand binding assay relative to control"}, "[25]": {"target": "5-hydroxytryptamine receptor 3A (Homo sapiens) (UniProt P46098)", "test": "Inhibition of 5-HT3 receptor (unknown origin) at 10 uM by radioligand binding assay relative to control"}, "[26]": {"target": "5-hydroxytryptamine receptor 1D (Homo sapiens) (UniProt P28221)", "test": "Inhibition of 5-HT1D receptor (unknown origin) at 10 uM by radioligand binding assay relative to control"}, "[27]": {"target": "5-hydroxytryptamine receptor 1B (Homo sapiens) (UniProt P28222)", "test": "Inhibition of 5-HT1B receptor (unknown origin) at 10 uM by radioligand binding assay relative to control"}, "[28]": {"target": "5-hydroxytryptamine receptor 1A (Homo sapiens) (UniProt P08908)", "test": "Inhibition of 5-HT1A receptor (unknown origin) at 10 uM by radioligand binding assay relative to control"}}, "data": [{"smiles": "O=c1cc(CCCc2ccccc2)oc2cccc(O)c12", "values": [{"measurement": "inhibition", "setting": "[1]", "value": 7.9, "unit": "%"}, {"measurement": "inhibition", "setting": "[2]", "value": 70.4, "unit": "%"}, {"measurement": "inhibition", "setting": "[3]", "value": 5.4, "unit": "%"}]}, {"smiles": "O=c1cc(Cc2ccccc2)oc2cccc(O)c12", "values": [{"measurement": "inhibition", "setting": "[1]", "value": 24.8, "unit": "%"}, {"measurement": "inhibition", "setting": "[2]", "value": 30.6, "unit": "%"}, {"measurement": "inhibition", "setting": "[3]", "value": 1.4, "unit": "%"}]}, {"smiles": "O=c1cc(CCc2ccccc2)oc2cccc(O)c12", "values": [{"measurement": "Activity", "setting": "[4]", "value": 0.6, "unit": "%"}, {"measurement": "inhibition", "setting": "[5]", "value": 2.8, "unit": "%"}, {"measurement": "inhibition", "setting": "[6]", "value": 19.3, "unit": "%"}, {"measurement": "inhibition", "setting": "[7]", "value": 17.4, "unit": "%"}, {"measurement": "inhibition", "setting": "[8]", "value": 1.8, "unit": "%"}, {"measurement": "inhibition", "setting": "[9]", "value": 34.6, "unit": "%"}, {"measurement": "inhibition", "setting": "[10]", "value": 0.1, "unit": "%"}, {"measurement": "inhibition", "setting": "[11]", "value": 1.4, "unit": "%"}, {"measurement": "inhibition", "setting": "[12]", "value": 32.7, "unit": "%"}, {"measurement": "inhibition", "setting": "[13]", "value": 22.2, "unit": "%"}, {"measurement": "inhibition", "setting": "[14]", "value": 2.1, "unit": "%"}, {"measurement": "inhibition", "setting": "[15]", "value": 2.9, "unit": "%"}, {"measurement": "inhibition", "setting": "[16]", "value": 16.9, "unit": "%"}, {"measurement": "inhibition", "setting": "[17]", "value": 36.8, "unit": "%"}, {"measurement": "inhibition", "setting": "[18]", "value": 15.9, "unit": "%"}, {"measurement": "inhibition", "setting": "[19]", "value": 13, "unit": "%"}, {"measurement": "inhibition", "setting": "[20]", "value": 0.4, "unit": "%"}, {"measurement": "inhibition", "setting": "[21]", "value": 24.7, "unit": "%"}, {"measurement": "inhibition", "setting": "[22]", "value": 28.9, "unit": "%"}, {"measurement": "inhibition", "setting": "[23]", "value": 35.9, "unit": "%"}, {"measurement": "inhibition", "setting": "[24]", "value": 5.8, "unit": "%"}, {"measurement": "inhibition", "setting": "[25]", "value": 61.7, "unit": "%"}, {"measurement": "inhibition", "setting": "[26]", "value": 4.3, "unit": "%"}, {"measurement": "inhibition", "setting": "[27]", "value": 3.7, "unit": "%"}, {"measurement": "inhibition", "setting": "[28]", "value": 5.4, "unit": "%"}]}, {"smiles": "O=c1cc(CCc2cccs2)oc2cccc(O)c12", "values": [{"measurement": "inhibition", "setting": "[1]", "value": 19.6, "unit": "%"}, {"measurement": "inhibition", "setting": "[2]", "value": 74.8, "unit": "%"}, {"measurement": "inhibition", "setting": "[3]", "value": 1.4, "unit": "%"}]}, {"smiles": "O=c1cc(CCCCc2ccccc2)oc2cccc(O)c12", "values": [{"measurement": "inhibition", "setting": "[1]", "value": 14.7, "unit": "%"}, {"measurement": "inhibition", "setting": "[2]", "value": 45.2, "unit": "%"}, {"measurement": "inhibition", "setting": "[3]", "value": 5.7, "unit": "%"}]}, {"smiles": "O=c1cc(Cc2cccs2)oc2cccc(O)c12", "values": [{"measurement": "inhibition", "setting": "[1]", "value": 23.5, "unit": "%"}, {"measurement": "inhibition", "setting": "[2]", "value": 31.5, "unit": "%"}, {"measurement": "inhibition", "setting": "[3]", "value": -4.5, "unit": "%"}]}, {"smiles": "O=c1cc(COc2ccccc2)oc2cccc(O)c12", "values": [{"measurement": "inhibition", "setting": "[1]", "value": 7.8, "unit": "%"}, {"measurement": "inhibition", "setting": "[2]", "value": 50, "unit": "%"}, {"measurement": "inhibition", "setting": "[3]", "value": 0.2, "unit": "%"}]}]}
